# Source: PubChem
# TAG inh: inhibitors of triacylglycerol accumulation, primary screen, cell-based, uHTS, fluorescence, H9c2; H9c2 cells, Nile Red lipid (TAG) fluorescence; cells loaded with 200 µM oleic acid; inhibition, % at 12.5 µM; 230,000 tested, 0.66% active;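 active = pattern-corrected inhibition of lipid staining of at least 50% with the nuclear-stain viability signal not falling by more than 50%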
# SR-BI DiI-HDL act: activators of SR-BI mediated DiI-HDL uptake, primary screen, ldlA[mSR-BI] CHO cells, DiI fluorescence; 320,000 tested, 0.096% active; AID 504775, 2011; 3 h; 100 = double the neutral-control signal; activation, % at 12.5 µM;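 active = mean replicate activation of at least 60% and every replicate at or above 60%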
#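 Test system: SR-BI-overexpressing, LDLR-lacking CHO cells; Medium: Ham's F12 with 0.5% BSA, HEPES 25 mM, pH 7.4; Schedule: 3 h, 37 °C; Technique: bottom-read fluorescence, 550/595 nm.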
# SMARCA2 activ: SMARCA2 (BRM) function activators, primary screen, cell-based, luminescence, high throughput; MG213 cells, MMTV-luciferase reporter, dexamethasone, overnight; 370,000 tested, 1% active; AID 652017, 2013; activation, % at 9.1 µM; in the data active = activation above about 7.8%
# Vif inh: HIV Vif self-association inhibitors, primary screen, imaging, HEK293T, single point | HEK293T cells, Vif self-association by quenched fluorescence, 24 h | 340,000 tested, 0.35% active | inhibition, % at 7.49 µM; in the data active = inhibition above about 50%, passing the limit was not always enough
# SR-BI HDL uptake: inhibitors of SR-BI mediated HDL lipid uptake, primary screen, ldlA[mSR-BI] cells, fluorescence, single point; inhibition, % at 12.5 µM; 320,000 tested, 0.96% active; Scavenger receptor class B member 1 (Mus musculus), Q61009; ldlA[mSR-BI] CHO cells, DiI-HDL uptake fluorescence, 3 h; AID 488896, 2010;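 active = mean replicate inhibition of at least 70% and a set share of replicates each scoring 70 or more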
# Target sequence (Q61009 whole entry, looked up): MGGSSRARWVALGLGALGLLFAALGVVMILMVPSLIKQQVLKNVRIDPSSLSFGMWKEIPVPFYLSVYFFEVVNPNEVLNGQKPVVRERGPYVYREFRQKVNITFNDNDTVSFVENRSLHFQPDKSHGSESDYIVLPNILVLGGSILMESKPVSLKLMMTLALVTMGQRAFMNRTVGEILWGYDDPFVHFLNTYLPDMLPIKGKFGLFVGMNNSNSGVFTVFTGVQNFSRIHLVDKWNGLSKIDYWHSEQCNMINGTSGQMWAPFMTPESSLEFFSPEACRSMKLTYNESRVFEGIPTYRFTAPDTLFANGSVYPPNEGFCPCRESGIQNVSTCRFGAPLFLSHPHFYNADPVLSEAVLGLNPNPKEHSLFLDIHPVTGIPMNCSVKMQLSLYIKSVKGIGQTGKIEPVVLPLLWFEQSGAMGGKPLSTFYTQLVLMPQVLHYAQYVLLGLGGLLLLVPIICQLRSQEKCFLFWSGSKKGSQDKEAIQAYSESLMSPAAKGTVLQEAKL
# SMARCA2 act conf: SMARCA2 (BRM) function activators, confirmation, cell-based, luminescence, triplicate. shares compounds with SMARCA2 activ. MG213 cells, MMTV-luciferase with dexamethasone, overnight; MG213 cells expressing E1A, Rb sequestered; DMSO wells 0%, reference activator 100%. activation, % at 9.1 µM. 3,500 tested, 30% active;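 active = activation above its plate's cutoff, the mean activation of tested wells plus 3 SD, cut at about 7.9% in these data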
# VP16 Luc act: GAL4-VP16 luciferase reporter activation, counter-screen for SMARCA2 (BRM) activator project, cell-based, pG5luc, luminescence, high throughput. activation, % at 9.1 µM. 3,500 tested, 41% active. HEK293 GAL4-VP16 pG5luc reporter; scaled: DMSO wells 0%, SAHA wells 100%. shares compounds with SMARCA2 activ. AID 686939, 2013;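 active = activation above the solvent-only control well mean plus 3 SD, averaged across control plates, cut at about 5.2% in these data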
# Numbers stand for hits; . = inactive; ? = inconclusive; / = no result shown. Compounds with a hit are over-represented: about 2.5% of the library has one in this group of screens.
SMILES,TAG inh,SR-BI DiI-HDL act,SMARCA2 activ,Vif inh,SR-BI HDL uptake,SMARCA2 act conf,VP16 Luc act
Cc1cc(=O)oc2ccc(OCc3ccccc3)cc12,/,.,.,.,.,/,/
Cc1nn(-c2ccccc2)c(C)c1NC(=O)COC(=O)c1ccc(O)cc1O,.,.,.,.,.,/,/
CCOc1ccc(C(=O)Nc2nc(C)c(C(=O)OC)s2)cc1,.,/,8.8,.,/,8.7,12
COc1cc2c(cc1OC)-c1cc(Nc3ccccc3Br)nc(=O)n1CC2,/,.,12.7,.,.,8.6,15.6
COc1ccc(C=NNC(=S)Nc2ccc(F)cc2)cc1OC,.,.,.,.,.,/,/
COc1ccccc1/C=N/NC(=O)c1ccc(Br)cc1,/,.,.,.,.,/,/
CCc1ccc(-c2cnc3ccccc3n2)cc1NC(=O)CNC(=O)c1ccccc1,/,.,8.1,.,.,.,18
O=C(Cn1c(-c2cncs2)nc2ccccc21)N1CCCCC1,/,/,.,/,/,/,/
O=C(/C=C/c1ccc(Cl)cc1Cl)N1CCN(c2ccc([N+](=O)[O-])c(N3CCOCC3)c2)CC1,/,.,9.9,/,.,.,.
COc1ccc(NC(=O)C2CCN(C(=O)c3ccco3)CC2)c(OC)c1,/,/,.,.,/,/,/
CNC(=O)c1c(NC(=O)c2ccco2)sc2c1CCC2,.,.,.,.,.,/,/
CCN(CC)CCn1c(NCc2nc3ccccc3n2Cc2ccccc2)nc2ccccc21,/,.,9.0,.,.,.,5.5
CC1=C(C(=O)Nc2ccccn2)C(c2ccc(N(C)C)cc2)n2ncnc2N1 (stereo not given),/,.,8.1,.,.,.,.
CSc1ccccc1OCc1cc(C(=O)N2CCN(c3ncccn3)CC2)no1,/,/,.,.,.,/,/
N/C(=N\OC(=O)c1cccs1)c1ccccc1,/,.,17.8,.,.,11.9,6.8
COc1cccc(C(=O)N[C@H](C(=O)N2CCC[C@H]2C(=O)NCc2ccccc2)c2ccccc2)c1,/,/,.,/,/,/,/
COc1ccc([C@H]2CC(=O)C[C@@H](CCn3cc(-c4ccc(F)cc4)nn3)O2)cc1,/,/,9.6,/,/,.,.
Cc1nc(NCCc2ccccc2)sc1C(=O)N(C)C,/,/,8.6,.,/,.,.
COC(=O)c1c(NC(=O)Cc2ccccc2)sc2c1CC(C)(C)NC2(C)C,.,.,11.7,.,.,.,.
Cc1ccc2c(ccc[n+]2CC(=O)c2ccccc2)c1,/,.,11.7,.,.,.,.
COc1ccc(-c2cc3ccc(O)cc3oc2=O)cc1OC,/,.,8.5,.,.,.,.
CCCC[n+]1c(-c2ccc(Cl)cc2Cl)csc1Nc1ccccc1,/,.,.,.,.,/,/
COc1ccc(C(=O)/C=C/c2ccccc2)c(O)c1,/,.,8.2,.,.,.,.
Cc1ccc(C(=O)Nc2ccc(F)cc2)cc1NC1=NC2CS(=O)(=O)CC2S1 (stereo not given),.,.,9.8,.,.,.,.
CCCCc1cc(=O)oc2c(C)c(OCC(=O)N3CCC(C(=O)O)(c4ccccc4)CC3)ccc12,/,.,.,.,.,/,/
SMILES,TAG inh,SR-BI DiI-HDL act,SMARCA2 activ,Vif inh,SR-BI HDL uptake,SMARCA2 act conf,VP16 Luc act
CCN(CC)CCNC(=O)c1ccc(NCN2C(=O)NC(c3ccccc3)(c3ccccc3)C2=O)cc1,/,/,8.0,/,/,.,.
CCOC(=O)Cn1cc(CN2C(C(=O)OC)CN(Cc3ccc(C)cc3)CCS2(=O)=O)nn1 (stereo not given),/,/,.,/,/,/,/
COc1cc2c(cc1OC)-c1cc(Nc3ccc(C)cc3)nc(=O)n1CC2,/,.,9.9,.,.,9.2,.
COc1ccc(C2=NN(C(=O)CN3CCCCC3)C(c3ccc(C)cc3)C2)cc1 (stereo not given),.,.,.,.,.,/,/
Nc1nc(Nc2ccccc2F)nc(NCc2ccco2)c1[N+](=O)[O-],.,.,12.8,.,.,.,.
CC(=O)Nc1ccc(NC(=O)c2ccc(-c3c(C)noc3C)c3ccoc23)cc1,.,/,8.6,.,/,.,10
Cn1c(N)c(C(=O)COC(=O)c2ccccc2C(=O)c2ccc(Cl)cc2)c(=O)n(C)c1=O,.,.,.,.,.,/,/
Cc1cccc(OCCn2c(=O)n(C)c3ccccc32)c1,.,?,8.9,.,.,18.8,12.2
NC(=NC(=O)c1ccccc1)N1CCN(C(c2ccccc2)c2ccccc2)CC1,.,.,.,.,.,/,/
CCOc1cccc(/C=C/c2ccc3cccc(O)c3n2)c1O,/,.,12,.,.,12,18
O=C(Nc1nc2c(s1)CCCC2)c1cccnc1,/,.,/,.,.,/,/
c1ccc(-c2cn(-c3ccccc3)c3ncnc(N4CCCCC4)c23)cc1,.,.,.,.,.,/,/
N/C(=N\OC(=O)c1ccc(Cl)cc1Cl)c1ccncc1,.,.,12,.,.,11,20
COc1ccc(NC(=S)Nc2cc(C)[nH]n2)cc1Cl,.,/,.,.,/,/,/
Cn1nnc(-c2ccc(OCc3ccccc3F)cc2)n1,/,.,11,.,.,.,13
OCC1OC(n2cnc3c(SCc4ccccc4)ncnc32)C(O)C1O (stereo not given),.,.,8.7,.,.,13.3,.
Cc1cc(NC(=O)CCS(=O)(=O)c2nc(-c3ccccc3)cc(C(F)(F)F)n2)no1,.,.,9.3,.,.,.,.
CCCn1c(SCC(=O)Nc2nc3c(s2)CCCC3)nc2c1c(=O)n(C)c(=O)n2C,/,.,.,.,.,/,/
COc1cc(OC)c(NC(=O)CN(C)S(=O)(=O)c2ccc(-c3ccc(=O)[nH]n3)s2)cc1Cl,/,.,.,.,.,/,/
COc1ccc(C(=O)N/C(=C\c2ccc(-c3cccc([N+](=O)[O-])c3)o2)C(=O)NCCCN2CCOCC2)cc1,.,/,.,.,/,/,/
O=C(NCCS(=O)(=O)N1CCN(c2cccc(Cl)c2)CC1)c1cc(=O)c2ccccc2o1,/,.,.,.,.,/,/
Cc1cc(NC(=S)Nc2ccc(C)c(Cl)c2)n[nH]1,.,.,8.3,.,.,10,6.9
O=C(NS(=O)(=O)c1cccc(F)c1)[C@H]1O[C@@H](n2ccc(=O)[nH]c2=O)[C@H](O)[C@@H]1O,/,/,.,/,/,/,/
CCOc1ccccc1NC(=O)/C(C#N)=C/c1c(C)nn(-c2ccc(F)cc2)c1Cl,.,.,.,.,.,/,/
COC(=O)c1cc2c(c3c4cc(OC)ccc4n(S(=O)(=O)c4ccccc4)c13)C(=O)N(C)C2,/,/,.,/,/,/,/
COC(=O)[C@]1(C#N)CC(=O)N(CC(C)C)[C@@H]1c1ccccc1,/,/,.,/,/,/,/
CC(NC(=O)COC(=O)c1ccc2c(=O)n3c(nc2c1)CCCCC3)c1ccccc1 (stereo not given),.,.,.,.,.,/,/
